Screening results: PubChem, Broad Institute
INS-1E rescue = rescue of cytokine-induced death in INS-1E beta cells; protection from cytokine-induced ATP loss, % at 10 µM; INS-1E cytokine-induced death, ATP luminescence, 48 h; normalised: neutral wells 0, positive control 100; 20,000 compounds, 0.1% hits;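 active means mean replicate protection from cytokine-induced ATP loss at least 50% and at least 75% of replicates each reaching 50%; inconclusive means meets only one of the two criteria, mean or replicate share; inactive means fails both the mean and replicate share criteria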
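Assay system: INS-1E rat cells / Quantity: 8000 cells per well / Medium: RPMI without phenol red, 5% FBS / Probe or stimulus: three-cytokine cocktail (IFN-γ, TNF-α, IL-1β) / Dosing: one compound concentration, pin transfer / Timing: 48 h co-treatment, 10 min post-lysis read / Technique: CellTiter-Glo luminescence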
T cruzi HTS = intracellular Trypanosoma cruzi inhibition; intracellular Trypanosoma cruzi in host cells, plate reader; activity score (inhibition), % at 5.01 µM; 22,000 compounds, 4.9% hits; AID 651903; in the data active means activity score above about 55%; inconclusive means no clear call, values can overlap the other calls;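 further: parasites and compound incubated about four days before reading; 0% = median of neutral control wells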
A1 apoptosis 2 = A1 inhibition read as caspase activation | 24,000 tested, under 10 active | MEF A1-2A-BIM cells, caspase-Glo luminescence, 3 h; percent of clofoctol response, DMSO zero | AID 2465 | caspase activation, % (test concentration not listed); in the data active means caspase activation above about 5.9%; inconclusive means no clear call, values can overlap the other calls; inactive means below about 2.2%
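Material: A1-2A-BIM-expressing MEF cells. Buffer or medium: RPMI-1640 plus 10% FBS. Incubation: cells settled overnight, compound exposure 3 h at 37 °C, 5% CO2. Signal: Caspase-Glo 3/7 luminescence, 1 h at room temperature.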
Active calls of the source: *; u = inconclusive; x = not tested or not shown. This is one part of a sample in which hits are shown more often than they occur.

SMILES	INS-1E rescue	T cruzi HTS	A1 apoptosis 2
COc1ccc(/C=N/NC(=O)CCCCCCC(=O)Nc2ccccc2O)cc1	9.5	-11.1	-0.2
COc1ccc(C#Cc2cnc3c(c2)C(=O)N([C@H](C)CO)C[C@H](C)[C@H](CN(C)S(=O)(=O)c2ccccc2)O3)cc1OC	x	36.5	-1.0
COC(=O)CCCCCCC(=O)N/N=C/c1ccc([N+](=O)[O-])s1	-62.0	80.9*	-0.5
C[C@H](CO)N1C[C@H](C)[C@H](CN(C)S(=O)(=O)c2cccc(F)c2)Oc2ncc(C#Cc3ccc(C(F)(F)F)cc3)cc2C1=O	x	85.2*	0.0
C[C@H](CO)N1C[C@H](C)[C@@H](CN(C)Cc2ccc(-c3ccccc3)cc2)Oc2c(NC(=O)c3ccc(-c4nccs4)cc3)cccc2C1=O	-29.5	80.6*	x
COC(=O)CCCCCCC(=O)N/N=C/c1ccc(Br)s1	1.1	-8.9	0.2
O=C(c1ccccc1)N1Cc2ccccc2[C@@H]2OC(c3ccc(OCCCO)cc3)=N[C@]2(CCS(=O)(=O)c2ccccc2)C1=O	x	x	0.5
Cc1ccc(S(=O)(=O)Nc2ccc3c(c2)CC(=O)N([C@H](C)CO)C[C@H](C)[C@H](CN(C)Cc2ccc(-c4ccccc4)cc2)O3)cc1	-4.3	7.8	x
C[C@H](CO)N1C[C@H](C)[C@H](CN(C)Cc2ccc(C(=O)Nc3ccccc3N)cc2)Oc2ccc(NS(=O)(=O)c3ccc(F)cc3)cc2CC1=O	u	64.4*	x
Cc1noc(C)c1S(=O)(=O)Nc1ccc2c(c1)C(=O)N([C@H](C)CO)C[C@H](C)[C@@H](CN(C)Cc1ccc(Cl)c(Cl)c1)O2	-9.8	63.4*	x
Cc1ccc(S(=O)(=O)Nc2ccc3c(c2)CC(=O)N([C@@H](C)CO)C[C@H](C)[C@@H](CN(C)S(=O)(=O)c2cccs2)O3)cc1	-1.9	-13.3	0.4
C[C@@H]1CN([C@H](C)CO)C(=O)Cc2cc(NC(=O)Nc3ccc(C(F)(F)F)cc3)ccc2O[C@@H]1CN(C)CC1CCCCC1	-72.9	61.5*	x
C[C@H]1CN([C@@H](C)CO)C(=O)Cc2cc(NC(=O)Cc3ccccc3)ccc2O[C@H]1CN(C)Cc1ccc(-c2ccccc2)cc1	-14.7	47.3	1.0
C[C@@H]1CCCCO[C@H](CN(C)Cc2ccc(C(F)(F)F)cc2)[C@@H](C)CN([C@H](C)CO)C(=O)c2cc(NS(=O)(=O)c3ccc(Cl)cc3)ccc2O1	-31.3	69.1*	1.6
C[C@@H]1CN([C@@H](C)CO)C(=O)Cc2cc(NS(=O)(=O)c3ccccc3)ccc2O[C@@H]1CN(C)Cc1ccc(Oc2ccccc2)cc1	-20.3	44.7	0.1
C[C@H](CO)N1C[C@H](C)[C@H](CN(C)S(=O)(=O)c2ccc(F)cc2)Oc2ccc(NS(=O)(=O)c3ccc(F)cc3)cc2C1=O	x	68.0*	0.6
C[C@@H]1CN([C@@H](C)CO)C(=O)c2cc(N(C)C)ccc2O[C@@H]1CN(C)Cc1ccc(C(=O)Nc2ccccc2N)cc1	28.0	61.2*	x
O=C(N/N=C/c1ccc(I)cc1)c1ccccc1O	-8.4	-20.5	-7.9
C[C@H](CO)N1C[C@H](C)[C@H](CN(C)Cc2ccc3c(c2)OCO3)Oc2ncc(-c3cc4ccccc4o3)cc2C1=O	x	77.6*	-1.6
C[C@@H]1CN([C@H](C)CO)C(=O)c2cc(NC(=O)Nc3ccc(C(F)(F)F)cc3)ccc2O[C@@H]1CN(C)Cc1ccc(C(F)(F)F)cc1	-27.1	24.5	x
Cc1cc(C(=O)Nc2cccc3c2O[C@@H](CN(C)CC2CC2)[C@H](C)CN([C@H](C)CO)C3=O)n(C)n1	0.6	4.1	-0.8
COc1ccc(S(=O)(=O)N(C)C[C@H]2Oc3ccc(NC(=O)Nc4cccc5ccccc45)cc3C(=O)N([C@@H](C)CO)C[C@H]2C)cc1	-9.5	61.7*	x
C[C@H](O)[C@H](O)[C@@H](O)[C@@H](O)/C=N/NC(=O)CCCCCCC(=O)Nc1ccccc1O	-11.9	-3.2	0.4
C[C@@H]1CN([C@H](C)CO)C(=O)c2cccc(NC(=O)c3ccc(-c4nccs4)cc3)c2O[C@@H]1CN(C)Cc1ccc(C(=O)Nc2ccccc2N)cc1	u	80.7*	x
O=C(N/N=C/c1cc(O)ccc1Br)c1ccccn1	5.7	-6.3	-12.2
SMILES	INS-1E rescue	T cruzi HTS	A1 apoptosis 2
C[C@@H]1CCCCO[C@H](CN(C)Cc2ccc(C(F)(F)F)cc2)[C@@H](C)CN([C@@H](C)CO)C(=O)c2cc(NC(=O)Nc3ccc(F)cc3)ccc2O1	x	x	-0.6
C[C@H](CO)N1C[C@H](C)[C@H](CN(C)Cc2ccc(C(=O)Nc3ccccc3N)cc2)Oc2ccc(NS(=O)(=O)c3cccs3)cc2CC1=O	40.3	64.1*	0.3
C[C@H](CO)N1C[C@H](C)[C@@H](CN(C)Cc2ccccc2)Oc2c(NC(=O)c3ccc(-c4nccs4)cc3)cccc2C1=O	-8.6	53.4	x
C=C(C)[C@@H]1CC=C(/C=N/NC(=O)c2ccc(C(=O)NO)cc2)CC1	17.3	-5.8	x
C[C@@H]1CN([C@H](C)CO)C(=O)Cc2cc(NS(=O)(=O)c3ccccc3)ccc2O[C@@H]1CN(C)Cc1ccc(-c2ccccc2)cc1	-25.6	70.7*	1.8
COc1ccc(NC(=O)Nc2ccc3c(c2)C(=O)N([C@H](C)CO)C[C@H](C)[C@H](CN(C)C(=O)Nc2ccc(C(F)(F)F)cc2)OCCCC[C@H](C)O3)cc1	x	x	0.9
O=C(O)CCCCCCC(=O)N/N=C/c1ccc(CO)o1	2.2	-13.4	1.3
C[C@@H]1CN([C@@H](C)CO)C(=O)c2cccc(NS(=O)(=O)c3cccs3)c2O[C@@H]1CN(C)Cc1ccc(C(=O)O)cc1	1.7	-12.8	-0.9
COc1ccc(S(=O)(=O)Nc2ccc3c(c2)CC(=O)N([C@H](C)CO)C[C@H](C)[C@H](CN(C)Cc2ccc(-c4ccccc4)cc2)O3)cc1	-27.6	25.3	-0.8
C[C@H]1CN([C@@H](C)CO)C(=O)Cc2cc(NC(=O)Cc3cn(C)c4ccccc34)ccc2O[C@@H]1CN(C)Cc1ccc(Cl)c(Cl)c1	x	x	0.0
CN(Cc1ccccc1)CC(O)CC(O)c1ccccc1 (stereo not drawn)	x	x	-0.6
C=CCN1Cc2ccccc2[C@H]2OC(c3ccc(OCCCO)cc3)=N[C@@]2(Cc2ccccc2)C1=O	x	x	-0.8
C[C@H]1CN([C@@H](C)CO)C(=O)Cc2cc(NC(=O)Nc3ccccc3)ccc2O[C@H]1CN(C)Cc1ccc(C(=O)Nc2ccccc2N)cc1	11.7	69.3*	-0.4
COc1ccc(NC(=O)Nc2ccc3c(c2)CC(=O)N([C@H](C)CO)C[C@@H](C)[C@@H](CN(C)Cc2ccc(-c4ccccc4)cc2)O3)cc1	-9.6	72.3*	x
O=C(CCCCCC(=O)Nc1ccccc1O)N/N=C/c1cccc(O)c1	9.6	-9.3	2.1
C[C@@H]1CN([C@H](C)CO)C(=O)Cc2cc(N(C)C)ccc2O[C@H]1CN(C)Cc1ccc(Oc2ccccc2)cc1	-27.5	56.9*	x
CC(C)=CCC[C@H](C)C/C=N/NC(=O)CCCCCC(=O)O	0.3	-15.7	1.6
